Measurements taken from ChEMBL document CHEMBL4052710 (Bioorg Med Chem Lett, 2017).
Calls of active or inactive are those of the source. The calls are words filed in the database; no cut-off is given here.

Assays:
[1] = test system: NCI-H460; test: Growth inhibition of human H460 cells incubated for 72 hrs at 1 uM by CCK8 assay; type: functional; conditions: NCI-H460, 72 h, read-out: GI
Outline: (§1)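 CCK8 viability assay on a panel of human cancer cell lines, with an initial screen at fixed concentrations of 1 µM and 10 µM.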

[2] = test system: SiHa; test: Growth inhibition of human SiHa cells incubated for 72 hrs at 10 uM by CCK8 assay; type: functional; conditions: read-out: GI; outline: as §1
[3] = test system: A549; test: Growth inhibition of human A549 cells incubated for 72 hrs by CCK8 assay; type: functional, cell-based; conditions: A549, 72 h
[4] = test system: NCI-H1299; test: Growth inhibition of human H1299 cells incubated for 72 hrs by CCK8 assay; type: functional, cell-based; conditions: NCI-H1299, 72 h
[5] = test system: T47D; test: Induction of apoptosis in human T47D cells assessed as necrotic cells level at 5 uM incubated for 48 hrs by annexin V-FITC and propidium iodide staining based flow cytometry (reference value: 2.79%); type: functional
[6] = test system: T47D; test: Induction of cell cycle arrest in human T47D cells assessed as increase in G0/G1 phase accumulation at 0.1 to 1 uM incubated for 24 hrs by flow cytometry; type: functional, cell-based
Outline: (§2)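 Cells were treated for 24 h with compound at 0.1, 0.5 and 1 µM, with LEE011 or vehicle (DMSO) alongside. Cell-cycle phase distribution was then determined by flow cytometry.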

[7] = test system: MCF7; test: Growth inhibition of human MCF7 cells incubated for 72 hrs by CCK8 assay; type: functional, cell-based; conditions: MCF7, 72 h
[8] = test system: T47D; test: Induction of apoptosis in human T47D cells assessed as late apoptotic cells level at 5 uM incubated for 48 hrs by annexin V-FITC and propidium iodide staining based flow cytometry (reference value: 0.48%); type: functional
[9] = test system: SiHa; test: Growth inhibition of human SiHa cells incubated for 72 hrs at 1 uM by CCK8 assay; type: functional; conditions: read-out: GI; outline: as §1
[10] = biological target: CDK6/cyclin D3 (Homo sapiens) (UniProt P30281+Q00534); test: Inhibition of human CDK6/CyclinD3 at 1 uM by enzymatic radiometric assay; type: protein-complex assay
[11] = biological target: CDK2/Cyclin A2 (Homo sapiens) (UniProt P24941+P20248); test: Inhibition of human CDK2/CyclinA at 1 uM by enzymatic radiometric assay; type: protein-complex assay
Outline: (§3)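 Kinase panel run through the Eurofins KinaseProfiler, with compound at a fixed 1 µM. Values are means of two independent experiments.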

[12] = test system: T47D; test: Induction of apoptosis in human T47D cells assessed as viable cells level at 0.5 uM incubated for 48 hrs by annexin V-FITC and propidium iodide staining based flow cytometry (reference value: 96%); type: functional
[13] = test system: T47D; test: Induction of apoptosis in human T47D cells assessed as early apoptotic cells level at 5 uM incubated for 48 hrs by annexin V-FITC and propidium iodide staining based flow cytometry (reference value: 0.75%); type: functional
[14] = test system: A549; test: Growth inhibition of human A549 cells incubated for 72 hrs at 10 uM by CCK8 assay; type: functional; conditions: A549, 72 h, read-out: GI; outline: as §1
[15] = test system: OVCAR-5; test: Growth inhibition of human OVCAR5 cells incubated for 72 hrs at 1 uM by CCK8 assay; type: functional; conditions: OVCAR-5, 72 h, read-out: GI; outline: as §1
[16] = test system: HeLa; test: Growth inhibition of human HeLa cells incubated for 72 hrs at 10 uM by CCK8 assay; type: functional; conditions: read-out: GI; outline: as §1
[17] = test system: Mus musculus; test: Toxicity in mouse 4T1 cells xenografted BALB/C mouse assessed as induction of body weight loss at 50 to 150 mg/kg/day, ip dosed for 21 consecutive days; type: organism-based; conditions: in vivo
Outline: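 Tumor cells were implanted orthotopically into the mammary fat pads of female BALB/c mice aged 6-8 weeks. Once tumors averaged 100 mm3, mice received daily IP injections of 50, 100 or 150 mg/kg/day, or solvent control, for 21 consecutive days. Body weight was tracked and reported as mean with SD.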

[18] = biological target: Cyclin-dependent kinase 2/cyclin E1 (Homo sapiens) (UniProt P24864+P24941); test: Inhibition of human CDK2/CyclinE at 1 uM by enzymatic radiometric assay; type: protein-complex assay; outline: as §3
[19] = test system: NCI-H460; test: Growth inhibition of human H460 cells incubated for 72 hrs by CCK8 assay; type: functional, cell-based; conditions: NCI-H460, 72 h
[20] = test system: T47D; test: Induction of apoptosis in human T47D cells assessed as late apoptotic cells level at 1 uM incubated for 48 hrs by annexin V-FITC and propidium iodide staining based flow cytometry (reference value: 0.48%); type: functional
[21] = test system: T47D; test: Inhibition of cell migration of human T47D cells at 0.5 to 5 uM incubated for 16 hrs by transwell cell migration assay; type: functional, cell-based
Outline: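 T47D cells were assayed by transwell migration. After 16 h incubation, migrated cells were counted by microscope in five random fields per chamber.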

[22] = test system: T47D; test: Induction of apoptosis in human T47D cells assessed as viable cells level at 0.25 uM incubated for 48 hrs by annexin V-FITC and propidium iodide staining based flow cytometry (reference value: 96%); type: functional
[23] = biological target: T1, Cyclin-dependent kinase 5/CDK5 activator 1 (Homo sapiens) (UniProt Q00535+Q15078); test: Inhibition of human CDK5/p25 at 1 uM by enzymatic radiometric assay; type: protein-complex assay
T1 sequence (Q00535 whole entry): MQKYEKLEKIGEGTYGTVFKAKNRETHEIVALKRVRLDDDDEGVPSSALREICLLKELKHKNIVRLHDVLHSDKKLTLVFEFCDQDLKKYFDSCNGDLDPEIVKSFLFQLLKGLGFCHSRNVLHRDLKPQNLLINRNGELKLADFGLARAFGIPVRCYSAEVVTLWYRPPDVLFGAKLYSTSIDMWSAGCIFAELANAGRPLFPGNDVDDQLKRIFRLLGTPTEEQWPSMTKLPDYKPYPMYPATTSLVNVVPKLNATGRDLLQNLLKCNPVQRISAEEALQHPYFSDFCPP
T1 sequence (Q15078 99-307 partner limits assumed): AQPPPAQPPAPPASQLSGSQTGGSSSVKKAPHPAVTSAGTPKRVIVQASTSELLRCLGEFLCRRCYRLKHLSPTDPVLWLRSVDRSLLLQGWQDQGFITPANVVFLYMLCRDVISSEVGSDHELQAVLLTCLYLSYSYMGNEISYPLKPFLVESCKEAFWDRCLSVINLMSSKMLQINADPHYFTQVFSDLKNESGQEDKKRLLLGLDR

[24] = biological target: CDK12/Cyclin K (Homo sapiens) (UniProt O75909+Q9NYV4); test: Inhibition of human CDK12/CyclinK at 1 uM by enzymatic radiometric assay; type: protein-complex assay; outline: as §3
[25] = test system: T47D; test: Induction of cell cycle arrest in human T47D cells assessed as reduction in S phase accumulation at 0.1 to 1 uM incubated for 24 hrs by flow cytometry; type: functional, cell-based; outline: as §2
[26] = test system: T47D; test: Induction of apoptosis in human T47D cells assessed as viable cells level at 1 uM incubated for 48 hrs by annexin V-FITC and propidium iodide staining based flow cytometry (reference value: 96%); type: functional
[27] = test system: T47D; test: Induction of apoptosis in human T47D cells assessed as late apoptotic cells level at 0.5 uM incubated for 48 hrs by annexin V-FITC and propidium iodide staining based flow cytometry (reference value: 0.48%); type: functional
[28] = biological target: CDK9/cyclin T1 (Homo sapiens, UniProt P50750); test: Inhibition of human CDK9/CyclinT1 by enzymatic radiometric assay; type: protein-complex assay
Sequence of CDK9/cyclin T1 (O60563 whole entry): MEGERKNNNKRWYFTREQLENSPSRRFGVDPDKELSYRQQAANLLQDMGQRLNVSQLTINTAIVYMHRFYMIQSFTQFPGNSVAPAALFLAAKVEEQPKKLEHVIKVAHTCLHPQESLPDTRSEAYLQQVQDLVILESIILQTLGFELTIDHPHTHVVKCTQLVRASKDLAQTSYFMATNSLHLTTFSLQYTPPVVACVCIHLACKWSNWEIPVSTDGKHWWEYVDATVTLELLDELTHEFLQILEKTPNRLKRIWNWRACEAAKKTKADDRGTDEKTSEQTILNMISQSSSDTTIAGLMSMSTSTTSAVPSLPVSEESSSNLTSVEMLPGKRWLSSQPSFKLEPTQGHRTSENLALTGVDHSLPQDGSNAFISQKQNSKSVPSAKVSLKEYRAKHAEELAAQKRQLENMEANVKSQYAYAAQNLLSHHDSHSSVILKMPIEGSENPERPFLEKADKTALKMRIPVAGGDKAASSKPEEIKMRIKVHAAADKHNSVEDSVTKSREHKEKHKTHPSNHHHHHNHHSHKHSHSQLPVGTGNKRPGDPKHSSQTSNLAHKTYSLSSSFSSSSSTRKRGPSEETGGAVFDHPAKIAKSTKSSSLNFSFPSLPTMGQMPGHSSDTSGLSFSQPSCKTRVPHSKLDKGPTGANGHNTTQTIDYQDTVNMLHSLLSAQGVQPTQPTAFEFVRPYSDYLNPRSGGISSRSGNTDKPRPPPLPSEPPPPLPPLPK
Sequence of CDK9/cyclin T1 (P50750 whole entry): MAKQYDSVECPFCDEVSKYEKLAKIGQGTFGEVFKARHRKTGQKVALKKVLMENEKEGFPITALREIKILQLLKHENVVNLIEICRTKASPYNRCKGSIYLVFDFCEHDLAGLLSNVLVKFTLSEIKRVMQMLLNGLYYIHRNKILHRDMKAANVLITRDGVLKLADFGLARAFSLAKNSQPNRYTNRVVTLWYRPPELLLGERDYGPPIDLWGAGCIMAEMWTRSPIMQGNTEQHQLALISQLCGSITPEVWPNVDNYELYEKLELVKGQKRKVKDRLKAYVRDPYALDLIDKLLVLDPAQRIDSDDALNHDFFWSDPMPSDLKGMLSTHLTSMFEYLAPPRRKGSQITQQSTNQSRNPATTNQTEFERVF
Outline: (§4)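 IC50 was determined through a commercial kinase profiling service. Values are the mean of two independent experiments.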

[29] = biological target: CDK3/Cyclin E (Homo sapiens) (UniProt P24864+Q00526); test: Inhibition of human CDK3/CyclinE at 1 uM by enzymatic radiometric assay; type: protein-complex assay; outline: as §3
Sequence of CDK3/Cyclin E (Homo sapiens) (P24864 whole entry, looked up): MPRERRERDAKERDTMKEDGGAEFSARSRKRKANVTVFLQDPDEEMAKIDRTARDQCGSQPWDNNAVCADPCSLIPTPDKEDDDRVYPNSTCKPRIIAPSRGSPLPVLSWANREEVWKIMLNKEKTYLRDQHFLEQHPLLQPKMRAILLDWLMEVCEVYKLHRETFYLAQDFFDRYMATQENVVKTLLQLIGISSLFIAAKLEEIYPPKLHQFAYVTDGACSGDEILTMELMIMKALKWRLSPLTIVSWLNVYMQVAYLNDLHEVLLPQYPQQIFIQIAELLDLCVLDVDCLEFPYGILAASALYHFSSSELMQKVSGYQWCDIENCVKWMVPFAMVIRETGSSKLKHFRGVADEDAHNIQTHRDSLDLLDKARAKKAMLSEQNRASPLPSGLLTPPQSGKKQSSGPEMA
Sequence of CDK3/Cyclin E (Homo sapiens) (Q00526 whole entry, looked up): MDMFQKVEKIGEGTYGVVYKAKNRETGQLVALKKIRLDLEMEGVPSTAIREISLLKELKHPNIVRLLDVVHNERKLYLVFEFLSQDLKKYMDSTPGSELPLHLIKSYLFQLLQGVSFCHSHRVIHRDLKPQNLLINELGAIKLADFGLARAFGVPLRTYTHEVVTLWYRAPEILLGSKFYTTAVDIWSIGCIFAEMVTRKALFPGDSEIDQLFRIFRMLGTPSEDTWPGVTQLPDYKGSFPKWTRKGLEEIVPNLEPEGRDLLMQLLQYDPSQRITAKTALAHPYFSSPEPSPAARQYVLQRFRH

[30] = biological target: T1, Cyclin-dependent kinase 5/CDK5 activator 1 (Homo sapiens); test: Inhibition of human CDK5/p35 at 1 uM by enzymatic radiometric assay; type: protein-complex assay
[31] = biological target: CDK4/Cyclin D3 (Homo sapiens) (UniProt P11802+P30281); test: Inhibition of human CDK4/CyclinD3 at 1 uM by enzymatic radiometric assay; type: protein-complex assay; outline: as §3
[32] = biological target: CDK18/Cyclin Y (Homo sapiens) (UniProt Q07002+Q8ND76); test: Inhibition of human CDK18/CyclinY at 1 uM by enzymatic radiometric assay; type: protein-complex assay; outline: as §3
[33] = biological target: Vascular endothelial growth factor receptor 2 (Homo sapiens, UniProt P35968); test: Inhibition of human VEGFR2 by enzymatic radiometric assay; outline: as §4
Sequence of Vascular endothelial growth factor receptor 2 (P35968 whole entry): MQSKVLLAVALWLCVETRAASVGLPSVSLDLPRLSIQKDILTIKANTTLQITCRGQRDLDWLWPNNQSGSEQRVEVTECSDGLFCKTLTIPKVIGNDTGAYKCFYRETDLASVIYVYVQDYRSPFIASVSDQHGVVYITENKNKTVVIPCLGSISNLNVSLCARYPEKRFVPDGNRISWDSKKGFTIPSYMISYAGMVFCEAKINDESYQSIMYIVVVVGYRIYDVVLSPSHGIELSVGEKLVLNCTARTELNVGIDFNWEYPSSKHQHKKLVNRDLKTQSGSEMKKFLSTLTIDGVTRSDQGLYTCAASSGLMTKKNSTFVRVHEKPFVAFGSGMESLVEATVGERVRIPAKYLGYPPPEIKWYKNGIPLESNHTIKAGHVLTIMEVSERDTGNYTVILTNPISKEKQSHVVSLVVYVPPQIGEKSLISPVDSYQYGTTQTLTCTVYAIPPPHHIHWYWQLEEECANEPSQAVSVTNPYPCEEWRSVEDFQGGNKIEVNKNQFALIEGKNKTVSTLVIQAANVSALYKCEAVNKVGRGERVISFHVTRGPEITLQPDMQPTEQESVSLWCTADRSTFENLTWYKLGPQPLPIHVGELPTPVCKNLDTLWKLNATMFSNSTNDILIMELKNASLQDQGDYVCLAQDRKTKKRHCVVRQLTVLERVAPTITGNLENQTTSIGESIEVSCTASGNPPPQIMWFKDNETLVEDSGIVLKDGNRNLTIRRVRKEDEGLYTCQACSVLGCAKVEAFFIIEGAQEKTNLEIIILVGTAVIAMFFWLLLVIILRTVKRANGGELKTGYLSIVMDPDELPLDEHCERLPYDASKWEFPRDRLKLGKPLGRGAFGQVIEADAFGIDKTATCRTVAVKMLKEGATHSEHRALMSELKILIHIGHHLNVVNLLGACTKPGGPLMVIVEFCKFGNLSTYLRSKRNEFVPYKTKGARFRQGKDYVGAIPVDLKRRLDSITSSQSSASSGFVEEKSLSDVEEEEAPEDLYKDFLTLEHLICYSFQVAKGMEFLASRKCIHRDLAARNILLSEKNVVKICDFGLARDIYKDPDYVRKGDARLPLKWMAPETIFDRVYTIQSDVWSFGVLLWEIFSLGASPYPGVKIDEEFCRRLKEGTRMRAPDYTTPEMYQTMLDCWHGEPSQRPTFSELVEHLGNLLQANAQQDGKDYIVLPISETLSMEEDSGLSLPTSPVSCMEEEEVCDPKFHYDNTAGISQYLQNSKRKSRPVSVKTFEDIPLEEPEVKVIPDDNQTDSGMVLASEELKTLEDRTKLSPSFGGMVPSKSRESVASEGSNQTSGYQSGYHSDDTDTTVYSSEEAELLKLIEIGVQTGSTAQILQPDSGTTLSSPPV

[34] = biological target: Cyclin-dependent kinase 1/cyclin B1 (Homo sapiens) (UniProt P06493+P14635); test: Inhibition of human CDK1/CyclinB at 1 uM by enzymatic radiometric assay; type: protein-complex assay; outline: as §3
Sequence of Cyclin-dependent kinase 1/cyclin B1 (Homo sapiens) (P06493 whole entry, looked up): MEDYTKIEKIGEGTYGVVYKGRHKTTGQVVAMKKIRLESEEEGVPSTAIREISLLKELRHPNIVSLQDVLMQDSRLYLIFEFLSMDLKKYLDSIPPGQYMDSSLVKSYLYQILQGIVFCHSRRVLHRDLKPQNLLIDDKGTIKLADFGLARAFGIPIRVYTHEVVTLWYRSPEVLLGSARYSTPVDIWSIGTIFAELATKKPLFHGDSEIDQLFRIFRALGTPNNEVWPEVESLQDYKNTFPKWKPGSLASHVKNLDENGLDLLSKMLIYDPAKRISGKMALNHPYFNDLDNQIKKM
Sequence of Cyclin-dependent kinase 1/cyclin B1 (Homo sapiens) (P14635 whole entry, looked up): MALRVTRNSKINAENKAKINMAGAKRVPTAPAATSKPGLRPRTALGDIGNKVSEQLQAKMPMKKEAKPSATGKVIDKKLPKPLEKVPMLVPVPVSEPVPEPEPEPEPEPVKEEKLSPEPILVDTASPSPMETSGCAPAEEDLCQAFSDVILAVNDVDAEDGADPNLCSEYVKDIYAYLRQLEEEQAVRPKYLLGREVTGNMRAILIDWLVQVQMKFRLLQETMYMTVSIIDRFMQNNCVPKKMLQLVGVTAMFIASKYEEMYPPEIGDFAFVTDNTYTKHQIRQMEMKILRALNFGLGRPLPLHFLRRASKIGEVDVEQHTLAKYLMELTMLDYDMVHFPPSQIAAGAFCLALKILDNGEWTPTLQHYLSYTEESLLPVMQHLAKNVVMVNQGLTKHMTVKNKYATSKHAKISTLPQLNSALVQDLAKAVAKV

[35] = test system: T47D; test: Induction of apoptosis in human T47D cells assessed as necrotic cells level at 1 uM incubated for 48 hrs by annexin V-FITC and propidium iodide staining based flow cytometry (reference value: 2.79%); type: functional

For CN(C)C(=O)c1cc2cnc(Nc3ccc(NC(=O)C4(C(=O)Nc5ccc(F)cc5)CC4)cc3)nc2n1C1CCCC1, the inhibition of growth at 1 µM [1] was 79.9%, the inhibition of growth at 10 µM [2] was 98% and the IC50 [3] was 456 nM. The IC50 [4] was 221 nM, the Activity [5] was 2.23% and the Activity [6] was “Active”. For the same compound, the IC50 [7] was 338 nM, the Activity [8] was 5.29% and the inhibition of growth at 1 µM [9] was 36.5%. It also gave an inhibition [10] of 71%, an inhibition [11] of 29% and an Activity [12] of 93.1%. For the same compound, the Activity [13] was 7.45%, the inhibition of growth at 10 µM [14] was 102% and the inhibition of growth at 1 µM [15] was 65.4%. For the same compound, the inhibition of growth at 10 µM [16] was 73.7%, the Activity [17] was “Non-Toxic” and the inhibition [18] was 85%. The IC50 [19] was 359 nM, the Activity [20] was 4.98% and the inhibition [21] was “Active”. For the same compound, the Activity [22] was 94.2%, the inhibition [23] was 86% and the inhibition [24] was 24%. The Activity [25] was “Active”, the Activity [26] was 90.5% and the Activity [27] was 3.58%. It also gave an IC50 [28] of 12 nM, an inhibition [29] of 65% and an inhibition [30] of 81%. The inhibition [31] was 102%, the inhibition [32] was 6% and the IC50 [33] was > 10000 nM. It also gave an inhibition [34] of 73% and an Activity [35] of 1.39%.
